Experimental findings from ChEMBL document CHEMBL1143230, “5-Substituted 2-aminothiophenes as A1 adenosine receptor allosteric enhancers” (Bioorg Med Chem, 2008) are described below.

Holding throughout (settings): CHO-K1
The target of assay [1] is T1, Adenosine receptor A1 (Homo sapiens) (UniProt P30542).
T1 sequence (whole entry): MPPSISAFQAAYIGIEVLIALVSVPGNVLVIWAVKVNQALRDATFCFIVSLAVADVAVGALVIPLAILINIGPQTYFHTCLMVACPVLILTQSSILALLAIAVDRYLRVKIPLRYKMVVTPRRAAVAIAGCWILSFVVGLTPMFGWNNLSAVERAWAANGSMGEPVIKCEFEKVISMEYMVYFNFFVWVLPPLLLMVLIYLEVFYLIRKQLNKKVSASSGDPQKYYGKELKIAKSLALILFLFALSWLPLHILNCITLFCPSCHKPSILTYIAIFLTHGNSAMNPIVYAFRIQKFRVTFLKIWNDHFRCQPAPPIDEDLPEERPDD
Kind of assay: Activity at human adenosine A1 receptor expressed in CHOK1 cells assessed as agonist-receptor ternary complex remaining by […] after 10 mins. It is filed as functional, cell-based. On the set-up: concentration or dose not given beside the values. The gist of the method:
(§1)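 Membranes from CHO-K1 cells stably expressing hA1AR, 10 ug protein. Phase 2: vehicle or enhancer for 30 min. Phase 3: 100 uM BW-1433 plus 25 uM GTPgammaS for 10 min. Score = % specific binding remaining. ED50 and maximal score from hyperbolic fit over 0.1–50 uM, N = 2–3.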
A general note: GTPγS resists hydrolysis and so accumulates on activated G proteins.

The target of assay [2] is T1, Adenosine receptor A1 (Homo sapiens). Briefly: Displacement of [3H]CPX from human adenosine A1 receptor expressed in CHOK1 cells at 10 uM relative to control. It is filed as cell-based. The gist of the method: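 Membranes from CHO-K1 cells expressing human A1 receptor, resuspended at 400 ug/mL in HE buffer with 1 U/mL adenosine deaminase. Incubated with [3H]CPX (2 nM in the added buffer) and 10 uM enhancer (final) for 90 min at room temperature. Non-specific binding defined with 100 uM NECA. Filtration, scintillation counting, triplicate, expressed as % inhibition versus control binding.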

The target is the same in assay [3]. Briefly: Activity at human adenosine A1 receptor expressed in CHOK1 cells assessed as agonist-receptor ternary complex remaining by […]. The class given is functional, cell-based. A digest of the protocol:
as §1

As to `Nc1sc(-c2ccccc2)c(-c2cccc(C(F)(F)F)c2)c1C(=O)c1ccccc1`, the Activity in assay [1] worked out at 18.1%. The same compound returned an inhibition in assay [2] of 82.4%. Also, the ED50 in assay [3] was 2.3 µM.

As for `CCOC(=O)c1c(N)sc(-c2cccc(C(C)=O)c2)c1-c1cccc(C(F)(F)F)c1`, the Activity in assay [1] is 14.4%. In assay [2], this compound returned an inhibition of 68.9%. Also, the ED50 in assay [3] was above 10 µM.

Turning to `CCOC(=O)c1c(N)sc(-c2ccccc2)c1-c1cccc(C(F)(F)F)c1`, the Activity in assay [1] was 13.2%. In addition, the inhibition in assay [2] came to 83.6%. Moreover, the ED50 in assay [3] is above 10 µM.

Consider `COc1ccc(-c2sc(N)c(C(=O)c3ccccc3)c2-c2cccc(C(F)(F)F)c2)cc1`, for which, in assay [1], the Activity is 7.4%. The compound also had an inhibition in assay [2] of 65.2%. The ED50 in assay [3] is above 10 µM.

In the case of `CCOC(=O)c1c(N)sc(-c2ccc([N+](=O)[O-])cc2)c1-c1cccc(C(F)(F)F)c1`, in assay [1], the Activity was 10.3%. The compound also had an inhibition in assay [2] of 71.4%. Moreover, the ED50 in assay [3] is above 10 µM.

`CCOC(=O)c1c(N)sc(-c2ccc(-c3ccncc3)cc2)c1-c1cccc(C(F)(F)F)c1`: the Activity in assay [1] is 0%. In assay [2], this compound returned an inhibition of 91%. Moreover, in assay [3], the ED50 is above 10 µM.

Take `Nc1sc(-c2ccc(Cl)cc2)c(-c2cccc(C(F)(F)F)c2)c1C(=O)c1ccccc1`: the Activity in assay [1] came out at 22.5%. The same compound had an inhibition in assay [2] of 59.1%. Moreover, in assay [3], the ED50 was above 10 µM.

For `Nc1scc(-c2cccc(C(F)(F)F)c2)c1C(=O)c1ccccc1`, the Activity in assay [1] is 76.8%. In addition, in assay [2], the inhibition amounted to 61.1%. In assay [3], the ED50 is 15.8 µM.

For the compound `CC(=O)c1cccc(-c2sc(N)c(C(=O)c3ccccc3)c2-c2cccc(C(F)(F)F)c2)c1`, the Activity in assay [1] amounted to 18.5%. Also, the inhibition in assay [2] turned out to be 33.1%. Further, in assay [3], the ED50 is above 10 µM.

As to `CCOC(=O)c1c(N)sc(-c2ccc(Cl)cc2)c1-c1cccc(C(F)(F)F)c1`, in assay [1], the Activity was 57%. Moreover, in assay [2], the inhibition was found to be 58.4%. In addition, in assay [3], the ED50 came out at 6.6 µM.

Turning to `Nc1sc(Br)c(-c2cccc(C(F)(F)F)c2)c1C(=O)c1ccccc1`, the Activity in assay [1] came out at 53.5%. The compound also displayed an inhibition in assay [2] of 47.5%. Besides, in assay [3], the ED50 is above 10 µM.

For the compound `CCOC(=O)c1c(N)sc(-c2ccc(OC)cc2)c1-c1cccc(C(F)(F)F)c1`, the Activity in assay [1] worked out at 17.5%. The compound also registered an inhibition in assay [2] of 81.5%. Also, in assay [3], the ED50 is above 10 µM.

As for `Nc1sc(-c2ccc([N+](=O)[O-])cc2)c(-c2cccc(C(F)(F)F)c2)c1C(=O)c1ccccc1`, in assay [1], the Activity is 23.7%. The inhibition in assay [2] worked out at 34.8%. In assay [3], the ED50 was above 10 µM.

With `CCOC(=O)c1c(-c2cccc(C(F)(F)F)c2)csc1N`, in assay [1], the Activity stood at 7.8%. The same compound returned an inhibition in assay [2] of 93%. In addition, the ED50 in assay [3] was 9.4 µM.

`CCOC(=O)c1c(N)sc(-c2ccc(C(F)(F)F)cc2)c1-c1cccc(C(F)(F)F)c1`: the Activity in assay [1] was determined as 14.8%. The inhibition in assay [2] was 48.5%. Besides, the ED50 in assay [3] is above 10 µM.

On to `Nc1sc(Cl)c(-c2cccc(C(F)(F)F)c2)c1C(=O)c1ccccc1`, for which, in assay [1], the Activity was 22.2%. The compound further showed an inhibition in assay [2] of 87.1%. Besides, the ED50 in assay [3] is above 10 µM.

For `CC(=O)c1ccc(-c2sc(N)c(C(=O)c3ccccc3)c2-c2cccc(C(F)(F)F)c2)cc1`, in assay [1], the Activity came to 4.8%. In assay [2], this compound showed an inhibition of 25.6%. For the same compound, the ED50 in assay [3] is above 10 µM.

For the compound `CCOC(=O)c1c(N)sc(-c2ccc(C(C)=O)cc2)c1-c1cccc(C(F)(F)F)c1`, the Activity in assay [1] is 28.5%. The compound also showed an inhibition in assay [2] of 64.6%. Also, the ED50 in assay [3] was above 10 µM.

By inhibition is commonly meant the share of the control response that was lost under treatment.
